Activity calls are given as the source filed them. No cut-off for these calls is given here.
System: Rattus norvegicus
Experiment: Antiinflammatory activity against Wistar albino rat assessed as inhibition of carrageenan-induced paw edema at 20 mg/kg, po administered 30 mins prior to carrageenan challenge measured after 0.5 hrs
Type: functional
Procedure, shortened: (§1)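 Carrageenan paw oedema in Wistar albino rats (Winter method). Compounds given orally at 20 mg/kg as a suspension in 1% carboxymethyl cellulose, 30 min before 0.1 mL of 1% w/v carrageenan injected into the plantar region of the paw. Paw volume measured by plethysmography at 30, 60, 90, 120, 150 and 180 min. Inhibition calculated relative to vehicle controls. Mean ± SEM.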

Structure (SMILES)	inhibition in vivo at 20 mg/kg
Cc1ccc(/C=N/n2c(C(C)c3ccc(CC(C)C)cc3)nn(CN3CCOCC3)c2=S)cc1 (stereo unspecified)	0%
CC(C)Cc1ccc(C(C)c2nn(CN3CCOCC3)c(=S)n2/N=C/c2ccc(Cl)cc2)cc1 (stereo unspecified)	90%
CC(C)Cc1ccc(C(C)c2nn(CN3CCN(C)CC3)c(=S)n2/N=C/c2ccc([N+](=O)[O-])cc2)cc1 (stereo unspecified)	38%
CC(C)Cc1ccc(C(C)C(=O)O)cc1 (stereo unspecified) [IBUPROFEN]	20%
CC(C)Cc1ccc(C(C)c2nn(CN3CCOCC3)c(=S)n2/N=C/c2ccc([N+](=O)[O-])cc2)cc1 (stereo unspecified)	12%

System: Rattus norvegicus
Experiment: Antiinflammatory activity against Wistar albino rat assessed as inhibition of carrageenan-induced paw edema at 20 mg/kg, po administered 30 mins prior to carrageenan challenge measured after 3 hrs
Type: functional
Procedure, shortened: as §1

Structure (SMILES)	inhibition in vivo at 20 mg/kg
Cc1ccc(/C=N/n2c(C(C)c3ccc(CC(C)C)cc3)nn(CN3CCOCC3)c2=S)cc1 (stereo unspecified)	68%
CC(C)Cc1ccc(C(C)c2nn(CN3CCOCC3)c(=S)n2/N=C/c2ccc(Cl)cc2)cc1 (stereo unspecified)	74%
CC(C)Cc1ccc(C(C)c2nn(CN3CCN(C)CC3)c(=S)n2/N=C/c2ccc([N+](=O)[O-])cc2)cc1 (stereo unspecified)	74%
CC(C)Cc1ccc(C(C)C(=O)O)cc1 (stereo unspecified) [IBUPROFEN]	42%
CC(C)Cc1ccc(C(C)c2nn(CN3CCOCC3)c(=S)n2/N=C/c2ccc([N+](=O)[O-])cc2)cc1 (stereo unspecified)	73%

System: Aspergillus
Experiment: Antimicrobial activity against Aspergillus at 1000 ug after 24 to 48 hrs by well diffusion method
Type: functional, organism-based
Procedure, shortened: (§2)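 Agar well diffusion against Staphylococcus aureus, Escherichia coli and Aspergillus. Compounds dissolved in DMF (10 mg in 10 mL), and the solution placed into wells cut with a borer. Plates incubated at 37 °C for 24–48 h, then inspected.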

Structure (SMILES)	Activity
Cc1ccc(/C=N/n2c(C(C)c3ccc(CC(C)C)cc3)nn(CN3CCOCC3)c2=S)cc1 (stereo unspecified)	inactive
CC(C)Cc1ccc(C(C)c2nn(CN3CCOCC3)c(=S)n2/N=C/c2ccc(Cl)cc2)cc1 (stereo unspecified)	inactive
CC(C)Cc1ccc(C(C)c2nn(CN3CCN(C)CC3)c(=S)n2/N=C/c2ccc([N+](=O)[O-])cc2)cc1 (stereo unspecified)	inactive
CC(C)Cc1ccc(C(C)c2nn(CN3CCOCC3)c(=S)n2/N=C/c2ccc([N+](=O)[O-])cc2)cc1 (stereo unspecified)	inactive

System: Rattus norvegicus
Experiment: Antiinflammatory activity against Wistar albino rat assessed as inhibition of carrageenan-induced paw edema at 20 mg/kg, po administered 30 mins prior to carrageenan challenge measured after 1 hrs
Type: functional
Procedure, shortened: as §1

Structure (SMILES)	inhibition in vivo at 20 mg/kg
Cc1ccc(/C=N/n2c(C(C)c3ccc(CC(C)C)cc3)nn(CN3CCOCC3)c2=S)cc1 (stereo unspecified)	23%
CC(C)Cc1ccc(C(C)c2nn(CN3CCOCC3)c(=S)n2/N=C/c2ccc(Cl)cc2)cc1 (stereo unspecified)	42%
CC(C)Cc1ccc(C(C)c2nn(CN3CCN(C)CC3)c(=S)n2/N=C/c2ccc([N+](=O)[O-])cc2)cc1 (stereo unspecified)	70%
CC(C)Cc1ccc(C(C)C(=O)O)cc1 (stereo unspecified) [IBUPROFEN]	18%
CC(C)Cc1ccc(C(C)c2nn(CN3CCOCC3)c(=S)n2/N=C/c2ccc([N+](=O)[O-])cc2)cc1 (stereo unspecified)	52%

System: Rattus norvegicus
Experiment: Antiinflammatory activity against Wistar albino rat assessed as inhibition of carrageenan-induced paw edema at 20 mg/kg, po administered 30 mins prior to carrageenan challenge measured after 1.5 hrs
Type: functional
Procedure, shortened: as §1

Structure (SMILES)	inhibition in vivo at 20 mg/kg
Cc1ccc(/C=N/n2c(C(C)c3ccc(CC(C)C)cc3)nn(CN3CCOCC3)c2=S)cc1 (stereo unspecified)	64%
CC(C)Cc1ccc(C(C)c2nn(CN3CCOCC3)c(=S)n2/N=C/c2ccc(Cl)cc2)cc1 (stereo unspecified)	61%
CC(C)Cc1ccc(C(C)c2nn(CN3CCN(C)CC3)c(=S)n2/N=C/c2ccc([N+](=O)[O-])cc2)cc1 (stereo unspecified)	82%
CC(C)Cc1ccc(C(C)C(=O)O)cc1 (stereo unspecified) [IBUPROFEN]	25%
CC(C)Cc1ccc(C(C)c2nn(CN3CCOCC3)c(=S)n2/N=C/c2ccc([N+](=O)[O-])cc2)cc1 (stereo unspecified)	65%

System: Mus musculus
Experiment: Analgesic activity against Swiss albino mouse assessed as increase in paw licking or jump response at 10 mg/kg, po after 1.5 hrs by hot plate method
Type: functional
Procedure, shortened: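 Hot-plate test in Swiss albino mice, 6 per group. Compounds given orally by gavage as a suspension in 1% carboxymethyl cellulose, 10 mg/kg. Animals placed on a plate held at 55 ± 1 °C, with paw licking or jumping as the end point. Reaction time recorded at 30, 60 and 90 min after dosing. Percentage increase in reaction time calculated using the maximum tolerated reaction time. Mean ± SEM.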

Structure (SMILES)	Activity
Cc1ccc(/C=N/n2c(C(C)c3ccc(CC(C)C)cc3)nn(CN3CCOCC3)c2=S)cc1 (stereo unspecified)	64.32%
CC(C)Cc1ccc(C(C)c2nn(CN3CCOCC3)c(=S)n2/N=C/c2ccc(Cl)cc2)cc1 (stereo unspecified)	76.49%
CC(C)Cc1ccc(C(C)c2nn(CN3CCN(C)CC3)c(=S)n2/N=C/c2ccc([N+](=O)[O-])cc2)cc1 (stereo unspecified)	70.75%
CC(C)Cc1ccc(C(C)c2nn(CN3CCOCC3)c(=S)n2/N=C/c2ccc([N+](=O)[O-])cc2)cc1 (stereo unspecified)	79.6%

System: Rattus norvegicus
Experiment: Antiinflammatory activity against Wistar albino rat assessed as inhibition of carrageenan-induced paw edema at 20 mg/kg, po administered 30 mins prior to carrageenan challenge measured after 2 hrs
Type: functional
Procedure, shortened: as §1

Structure (SMILES)	inhibition in vivo at 20 mg/kg
Cc1ccc(/C=N/n2c(C(C)c3ccc(CC(C)C)cc3)nn(CN3CCOCC3)c2=S)cc1 (stereo unspecified)	60%
CC(C)Cc1ccc(C(C)c2nn(CN3CCOCC3)c(=S)n2/N=C/c2ccc(Cl)cc2)cc1 (stereo unspecified)	61%
CC(C)Cc1ccc(C(C)c2nn(CN3CCN(C)CC3)c(=S)n2/N=C/c2ccc([N+](=O)[O-])cc2)cc1 (stereo unspecified)	68%
CC(C)Cc1ccc(C(C)C(=O)O)cc1 (stereo unspecified) [IBUPROFEN]	36%
CC(C)Cc1ccc(C(C)c2nn(CN3CCOCC3)c(=S)n2/N=C/c2ccc([N+](=O)[O-])cc2)cc1 (stereo unspecified)	54%

System: Rattus norvegicus
Experiment: Antiinflammatory activity against Wistar albino rat assessed as inhibition of carrageenan-induced paw edema at 20 mg/kg, po administered 30 mins prior to carrageenan challenge measured after 2.5 hrs
Type: functional
Procedure, shortened: as §1

Structure (SMILES)	inhibition in vivo at 20 mg/kg
Cc1ccc(/C=N/n2c(C(C)c3ccc(CC(C)C)cc3)nn(CN3CCOCC3)c2=S)cc1 (stereo unspecified)	67%
CC(C)Cc1ccc(C(C)c2nn(CN3CCOCC3)c(=S)n2/N=C/c2ccc(Cl)cc2)cc1 (stereo unspecified)	73%
CC(C)Cc1ccc(C(C)c2nn(CN3CCN(C)CC3)c(=S)n2/N=C/c2ccc([N+](=O)[O-])cc2)cc1 (stereo unspecified)	75%
CC(C)Cc1ccc(C(C)C(=O)O)cc1 (stereo unspecified) [IBUPROFEN]	39%
CC(C)Cc1ccc(C(C)c2nn(CN3CCOCC3)c(=S)n2/N=C/c2ccc([N+](=O)[O-])cc2)cc1 (stereo unspecified)	71%

System: Staphylococcus aureus
Experiment: Antimicrobial activity against Staphylococcus aureus at 1000 ug after 24 to 48 hrs by well diffusion method
Type: functional, organism-based
Procedure, shortened: as §2

Structure (SMILES)	Activity
Cc1ccc(/C=N/n2c(C(C)c3ccc(CC(C)C)cc3)nn(CN3CCOCC3)c2=S)cc1 (stereo unspecified)	inactive
CC(C)Cc1ccc(C(C)c2nn(CN3CCOCC3)c(=S)n2/N=C/c2ccc(Cl)cc2)cc1 (stereo unspecified)	inactive
CC(C)Cc1ccc(C(C)c2nn(CN3CCN(C)CC3)c(=S)n2/N=C/c2ccc([N+](=O)[O-])cc2)cc1 (stereo unspecified)	inactive
CC(C)Cc1ccc(C(C)c2nn(CN3CCOCC3)c(=S)n2/N=C/c2ccc([N+](=O)[O-])cc2)cc1 (stereo unspecified)	inactive

System: Escherichia coli
Experiment: Antimicrobial activity against Escherichia coli at 1000 ug after 24 to 48 hrs by well diffusion method
Type: functional, organism-based
Procedure, shortened: as §2

Structure (SMILES)	Activity
Cc1ccc(/C=N/n2c(C(C)c3ccc(CC(C)C)cc3)nn(CN3CCOCC3)c2=S)cc1 (stereo unspecified)	inactive
CC(C)Cc1ccc(C(C)c2nn(CN3CCOCC3)c(=S)n2/N=C/c2ccc(Cl)cc2)cc1 (stereo unspecified)	inactive
CC(C)Cc1ccc(C(C)c2nn(CN3CCN(C)CC3)c(=S)n2/N=C/c2ccc([N+](=O)[O-])cc2)cc1 (stereo unspecified)	inactive
CC(C)Cc1ccc(C(C)c2nn(CN3CCOCC3)c(=S)n2/N=C/c2ccc([N+](=O)[O-])cc2)cc1 (stereo unspecified)	inactive

From ChEMBL document CHEMBL1153766, “Regioselective reaction: synthesis and pharmacological study of Mannich bases containing ibuprofen moiety” (2009)
